Data published in ChEMBL document CHEMBL5058577, “EUbOPEN Chemogenomics Library 2 (Multiplex)” (2022).

Tested on: HEK-293T
Test: Multiplex assay against HEK293T
Format: toxicity, cell-based
Settings: human
Summary of the method: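 Live cells carried four stains from seeding: Hoechst33342, BioTracker Green Microtubule Cytoskeleton Dye, MitoTracker Red and Annexin V Alexa Fluor 680. They were imaged on a CQ1 microscope at 37°C and 5% CO2 after compound addition. Using CellPathfinder machine-learning gating, cells were split into Hoechst high-intensity objects or normal cells, normal cells into healthy, pyknosed or fragmented nuclei, and pyknosed cells into mitotic or apoptotic; tubulin, mitochondrial-mass and membrane-permeability phenotypes are per cents of healthy-nucleus cells.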

[1] = 12 h, 1 µM, compound concentration 1 uM, replicate 1
[2] = 12 h, 1 µM, compound concentration 1 uM, replicate 2
[3] = 12 h, 10 µM, compound concentration 10 uM, replicate 1
[4] = 12 h, 10 µM, compound concentration 10 uM, replicate 2
[5] = 24 h, 1 µM, compound concentration 1 uM, replicate 1
[6] = 24 h, 1 µM, compound concentration 1 uM, replicate 2
[7] = 24 h, 10 µM, compound concentration 10 uM, replicate 1
[8] = 24 h, 10 µM, compound concentration 10 uM, replicate 2
[9] = 48 h, 1 µM, compound concentration 1 uM, replicate 1
[10] = 48 h, 1 µM, compound concentration 1 uM, replicate 2
[11] = 48 h, 10 µM, compound concentration 10 uM, replicate 1
[12] = 48 h, 10 µM, compound concentration 10 uM, replicate 2

Compound: COc1c(C)cc(NC(=O)c2nn(Cc3ccc(F)cc3)c3c2CN(C(=O)c2ccc[nH]2)C[C@]3(C)C(N)=O)cc1C
- Population Apoptotic (%) [1]: 42%
- Population Fragmented Nuclei (%) [1]: 6%
- Population Healthy Nuclei (%) [1]: 79%
- Population Hoechst High Intensity Objects (%) [1]: 7%
- Population Membrane Permeable-Phenotype (%) [1]: 0%
- Population Mitochondria Different-Phenotype (%) [1]: 51%
- Population Mitotic Cells (%) [1]: 57%
- Population Normal (%) [1]: 92%
- Population Pyknosed Nuclei (%) [1]: 13%
- Population Tubulin-Different-Phenotype (%) [1]: 36%
- Total Cell Count [1]: 426
- Population Apoptotic (%) [2]: 38%
- Population Fragmented Nuclei (%) [2]: 7%
- Population Healthy Nuclei (%) [2]: 75%
- Population Hoechst High Intensity Objects (%) [2]: 5%
- Population Mitochondria Different-Phenotype (%) [2]: 58%
- Population Mitotic Cells (%) [2]: 61%
- Population Normal (%) [2]: 94%
- Population Pyknosed Nuclei (%) [2]: 17%
- Population Tubulin-Different-Phenotype (%) [2]: 29%
- Total Cell Count [2]: 304
- Population Apoptotic (%) [3]: 67%
- Population Fragmented Nuclei (%) [3]: 4%
- Population Healthy Nuclei (%) [3]: 77%
- Population Hoechst High Intensity Objects (%) [3]: 13%
- Population Membrane Permeable-Phenotype (%) [3]: 0%
- Population Mitochondria Different-Phenotype (%) [3]: 90%
- Population Mitotic Cells (%) [3]: 32%
- Population Normal (%) [3]: 86%
- Population Pyknosed Nuclei (%) [3]: 17%
- Population Tubulin-Different-Phenotype (%) [3]: 62%
- Total Cell Count [3]: 383
- Population Apoptotic (%) [4]: 59%
- Population Fragmented Nuclei (%) [4]: 6%
- Population Healthy Nuclei (%) [4]: 71%
- Population Mitochondria Different-Phenotype (%) [4]: 95%
- Population Mitotic Cells (%) [4]: 40%
- Population Pyknosed Nuclei (%) [4]: 21%
- Population Tubulin-Different-Phenotype (%) [4]: 63%
- Total Cell Count [4]: 285
- Population Apoptotic (%) [5]: 21%
- Population Fragmented Nuclei (%) [5]: 7%
- Population Healthy Nuclei (%) [5]: 80%
- Population Hoechst High Intensity Objects (%) [5]: 4%
- Population Membrane Permeable-Phenotype (%) [5]: 0%
- Population Mitochondria Different-Phenotype (%) [5]: 30%
- Population Mitotic Cells (%) [5]: 78%
- Population Normal (%) [5]: 95%
- Population Pyknosed Nuclei (%) [5]: 12%
- Population Tubulin-Different-Phenotype (%) [5]: 24%
- Total Cell Count [5]: 574
- Population Apoptotic (%) [6]: 51%
- Population Fragmented Nuclei (%) [6]: 5%
- Population Healthy Nuclei (%) [6]: 86%
- Population Mitochondria Different-Phenotype (%) [6]: 43%
- Population Mitotic Cells (%) [6]: 48%
- Population Pyknosed Nuclei (%) [6]: 7%
- Population Tubulin-Different-Phenotype (%) [6]: 16%
- Total Cell Count [6]: 422
- Population Apoptotic (%) [7]: 53%
- Population Fragmented Nuclei (%) [7]: 6%
- Population Healthy Nuclei (%) [7]: 73%
- Population Hoechst High Intensity Objects (%) [7]: 11%
- Population Membrane Permeable-Phenotype (%) [7]: 0%
- Population Mitochondria Different-Phenotype (%) [7]: 91%
- Population Mitotic Cells (%) [7]: 46%
- Population Normal (%) [7]: 88%
- Population Pyknosed Nuclei (%) [7]: 19%
- Population Tubulin-Different-Phenotype (%) [7]: 61%
- Total Cell Count [7]: 403
- Population Apoptotic (%) [8]: 67%
- Population Fragmented Nuclei (%) [8]: 5%
- Population Healthy Nuclei (%) [8]: 74%
- Population Hoechst High Intensity Objects (%) [8]: 15%
- Population Mitochondria Different-Phenotype (%) [8]: 92%
- Population Mitotic Cells (%) [8]: 32%
- Population Normal (%) [8]: 84%
- Population Tubulin-Different-Phenotype (%) [8]: 56%
- Total Cell Count [8]: 313
- Population Apoptotic (%) [9]: 21%
- Population Fragmented Nuclei (%) [9]: 11%
- Population Healthy Nuclei (%) [9]: 81%
- Population Hoechst High Intensity Objects (%) [9]: 2%
- Population Membrane Permeable-Phenotype (%) [9]: 1%
- Population Mitochondria Different-Phenotype (%) [9]: 25%
- Population Mitotic Cells (%) [9]: 78%
- Population Normal (%) [9]: 97%
- Population Pyknosed Nuclei (%) [9]: 6%
- Population Tubulin-Different-Phenotype (%) [9]: 18%
- Total Cell Count [9]: 920
- Population Apoptotic (%) [10]: 39%
- Population Fragmented Nuclei (%) [10]: 12%
- Population Hoechst High Intensity Objects (%) [10]: 3%
- Population Mitochondria Different-Phenotype (%) [10]: 28%
- Population Mitotic Cells (%) [10]: 60%
- Population Normal (%) [10]: 96%
- Population Tubulin-Different-Phenotype (%) [10]: 9%
- Total Cell Count [10]: 652
- Population Apoptotic (%) [11]: 60%
- Population Fragmented Nuclei (%) [11]: 8%
- Population Healthy Nuclei (%) [11]: 76%
- Population Hoechst High Intensity Objects (%) [11]: 14%
- Population Membrane Permeable-Phenotype (%) [11]: 0%
- Population Mitochondria Different-Phenotype (%) [11]: 93%
- Population Mitotic Cells (%) [11]: 39%
- Population Normal (%) [11]: 85%
- Population Pyknosed Nuclei (%) [11]: 15%
- Population Tubulin-Different-Phenotype (%) [11]: 66%
- Total Cell Count [11]: 467
- Population Apoptotic (%) [12]: 80%
- Population Fragmented Nuclei (%) [12]: 9%
- Population Healthy Nuclei (%) [12]: 81%
- Population Hoechst High Intensity Objects (%) [12]: 10%
- Population Mitochondria Different-Phenotype (%) [12]: 90%
- Population Mitotic Cells (%) [12]: 19%
- Population Normal (%) [12]: 89%
- Population Pyknosed Nuclei (%) [12]: 9%
- Population Tubulin-Different-Phenotype (%) [12]: 59%
- Total Cell Count [12]: 376

Compound: CN(C)CCCc1cc(C(=O)Nc2ccc(-c3ccncc3)cc2)ccc1O.Cl.Cl
- Population Apoptotic (%) [1]: 27%
- Population Fragmented Nuclei (%) [1]: 5%
- Population Healthy Nuclei (%) [1]: 79%
- Population Hoechst High Intensity Objects (%) [1]: 9%
- Population Membrane Permeable-Phenotype (%) [1]: 0%
- Population Mitochondria Different-Phenotype (%) [1]: 48%
- Population Mitotic Cells (%) [1]: 72%
- Population Normal (%) [1]: 90%
- Population Pyknosed Nuclei (%) [1]: 14%
- Population Tubulin-Different-Phenotype (%) [1]: 37%
- Total Cell Count [1]: 358
- Population Apoptotic (%) [2]: 37%
- Population Healthy Nuclei (%) [2]: 82%
- Population Hoechst High Intensity Objects (%) [2]: 8%
- Population Mitochondria Different-Phenotype (%) [2]: 58%
- Population Mitotic Cells (%) [2]: 62%
- Population Normal (%) [2]: 91%
- Population Pyknosed Nuclei (%) [2]: 11%
- Population Tubulin-Different-Phenotype (%) [2]: 14%
- Total Cell Count [2]: 367
- Population Apoptotic (%) [3]: 31%
- Population Fragmented Nuclei (%) [3]: 10%
- Population Healthy Nuclei (%) [3]: 81%
- Population Hoechst High Intensity Objects (%) [3]: 6%
- Population Membrane Permeable-Phenotype (%) [3]: 0%
- Population Mitochondria Different-Phenotype (%) [3]: 49%
- Population Mitotic Cells (%) [3]: 68%
- Population Normal (%) [3]: 93%
- Population Pyknosed Nuclei (%) [3]: 7%
- Population Tubulin-Different-Phenotype (%) [3]: 33%
- Total Cell Count [3]: 460
- Population Apoptotic (%) [4]: 60%
- Population Fragmented Nuclei (%) [4]: 11%
- Population Healthy Nuclei (%) [4]: 77%
- Population Hoechst High Intensity Objects (%) [4]: 9%
- Population Membrane Permeable-Phenotype (%) [4]: 2%
- Population Mitochondria Different-Phenotype (%) [4]: 63%
- Population Mitotic Cells (%) [4]: 39%
- Population Normal (%) [4]: 90%
- Population Pyknosed Nuclei (%) [4]: 11%
- Total Cell Count [4]: 391
- Population Apoptotic (%) [5]: 25%
- Population Fragmented Nuclei (%) [5]: 11%
- Population Healthy Nuclei (%) [5]: 78%
- Population Hoechst High Intensity Objects (%) [5]: 5%
- Population Membrane Permeable-Phenotype (%) [5]: 1%
- Population Mitochondria Different-Phenotype (%) [5]: 26%
- Population Mitotic Cells (%) [5]: 74%
- Population Normal (%) [5]: 94%
- Population Pyknosed Nuclei (%) [5]: 10%
- Population Tubulin-Different-Phenotype (%) [5]: 21%
- Total Cell Count [5]: 542
- Population Fragmented Nuclei (%) [6]: 9%
- Population Healthy Nuclei (%) [6]: 83%
- Population Membrane Permeable-Phenotype (%) [6]: 0%
- Population Mitochondria Different-Phenotype (%) [6]: 32%
- Population Mitotic Cells (%) [6]: 75%
- Population Pyknosed Nuclei (%) [6]: 6%
- Population Tubulin-Different-Phenotype (%) [6]: 9%
- Total Cell Count [6]: 486
- Population Apoptotic (%) [7]: 32%
- Population Fragmented Nuclei (%) [7]: 12%
- Population Healthy Nuclei (%) [7]: 77%
- Population Hoechst High Intensity Objects (%) [7]: 5%
- Population Membrane Permeable-Phenotype (%) [7]: 0%
- Population Mitochondria Different-Phenotype (%) [7]: 38%
- Population Mitotic Cells (%) [7]: 67%
- Population Normal (%) [7]: 94%
- Population Pyknosed Nuclei (%) [7]: 9%
- Population Tubulin-Different-Phenotype (%) [7]: 23%
- Total Cell Count [7]: 588
- Population Apoptotic (%) [8]: 47%
- Population Fragmented Nuclei (%) [8]: 15%
- Population Healthy Nuclei (%) [8]: 74%
- Population Hoechst High Intensity Objects (%) [8]: 15%
- Population Mitochondria Different-Phenotype (%) [8]: 48%
- Population Mitotic Cells (%) [8]: 52%
- Population Normal (%) [8]: 84%
- Population Tubulin-Different-Phenotype (%) [8]: 19%
- Total Cell Count [8]: 505
- Population Apoptotic (%) [9]: 23%
- Population Fragmented Nuclei (%) [9]: 11%
- Population Healthy Nuclei (%) [9]: 81%
- Population Hoechst High Intensity Objects (%) [9]: 2%
- Population Membrane Permeable-Phenotype (%) [9]: 2%
- Population Mitochondria Different-Phenotype (%) [9]: 19%
- Population Mitotic Cells (%) [9]: 76%
- Population Normal (%) [9]: 97%
- Population Pyknosed Nuclei (%) [9]: 6%
- Population Tubulin-Different-Phenotype (%) [9]: 14%
- Total Cell Count [9]: 814
- Population Apoptotic (%) [10]: 21%
- Population Fragmented Nuclei (%) [10]: 16%
- Population Healthy Nuclei (%) [10]: 75%
- Population Hoechst High Intensity Objects (%) [10]: 5%
- Population Membrane Permeable-Phenotype (%) [10]: 1%
- Population Mitochondria Different-Phenotype (%) [10]: 24%
- Population Mitotic Cells (%) [10]: 78%
- Population Normal (%) [10]: 94%
- Population Pyknosed Nuclei (%) [10]: 8%
- Population Tubulin-Different-Phenotype (%) [10]: 13%
- Total Cell Count [10]: 596
- Population Apoptotic (%) [11]: 29%
- Population Fragmented Nuclei (%) [11]: 17%
- Population Healthy Nuclei (%) [11]: 75%
- Population Hoechst High Intensity Objects (%) [11]: 5%
- Population Membrane Permeable-Phenotype (%) [11]: 1%
- Population Mitochondria Different-Phenotype (%) [11]: 21%
- Population Mitotic Cells (%) [11]: 70%
- Population Normal (%) [11]: 94%
- Population Pyknosed Nuclei (%) [11]: 6%
- Population Tubulin-Different-Phenotype (%) [11]: 13%
- Total Cell Count [11]: 883
- Population Apoptotic (%) [12]: 58%
- Population Fragmented Nuclei (%) [12]: 15%
- Population Healthy Nuclei (%) [12]: 76%
- Population Hoechst High Intensity Objects (%) [12]: 11%
- Population Membrane Permeable-Phenotype (%) [12]: 0%
- Population Mitochondria Different-Phenotype (%) [12]: 35%
- Population Mitotic Cells (%) [12]: 41%
- Population Normal (%) [12]: 88%
- Population Pyknosed Nuclei (%) [12]: 7%
- Population Tubulin-Different-Phenotype (%) [12]: 20%
- Total Cell Count [12]: 641
